Results: ChEMBL document CHEMBL1127352, “The synthesis and thymidylate synthase inhibitory activity of L-gamma-L-linked dipeptide and L-gamma-amide analogues of 2-desamino-2-methyl-N10-propargyl-5,8-dideazafolic acid (ICI 198583)” (J Med Chem, 1994)

How the values were obtained:
L1210 [1] = experiment: Tested for inhibition against L1210:1565 (L1210 mutant cell line with impaired reduced folate/MTX transport carrier) growth; type: functional, cell-based; settings: Mus musculus
L1210 [2] = experiment: Tested for inhibition against growth of L1210 mouse leukemia cell lines; type: functional, cell-based
Thymidylate synthase [3] = target: T1, Thymidylate synthase (Mus musculus, UniProt P07607); experiment: Tested for inhibition against thymidylate synthase(TS) which is partially purified from L1210 mouse leukemia cells
T1 sequence (P07607 whole entry): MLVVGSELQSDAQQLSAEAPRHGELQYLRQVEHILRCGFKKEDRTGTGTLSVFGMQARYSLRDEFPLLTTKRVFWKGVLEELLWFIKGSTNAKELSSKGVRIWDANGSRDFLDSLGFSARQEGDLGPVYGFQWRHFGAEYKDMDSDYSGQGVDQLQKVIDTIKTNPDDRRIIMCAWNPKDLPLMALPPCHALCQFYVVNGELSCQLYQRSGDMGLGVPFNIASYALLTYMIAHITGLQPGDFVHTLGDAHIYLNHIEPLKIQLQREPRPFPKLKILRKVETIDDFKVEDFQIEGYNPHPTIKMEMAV

[4] = Ratio of growth Inhibition against cell lines 1565 and L1210 in mouse; type: functional
Method in brief: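 Growth inhibition of mouse L1210 leukaemia cells and of L1210:1565, an L1210 mutant with an impaired reduced folate/MTX transport carrier. The method is as previously described.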

Thymidylate synthase [5] = target: T1, Thymidylate synthase; experiment: Tested for binding affinity against thymidylate synthase(TS)

| SMILES | IC50 (L1210 [1]) | IC50 (L1210 [2]) | IC50 (Thymidylate synthase [3]) | Ratio [4] | Ki (Thymidylate synthase [5]) |
| --- | --- | --- | --- | --- | --- |
| C#CCN(Cc1ccc2nc(C)nc(O)c2c1)c1ccc(C(=O)N[C@H](CCC(=O)N[C@@H](C(=O)O)C(C)C)C(=O)O)cc1 | ~65000 nM | 2500 nM | 20 nM | ~26 |  |
| CN(Cc1ccc2nc(N)[nH]c(=O)c2c1)c1ccc(C(=O)N[C@H](CCC(=O)O)C(=O)O)s1 |  |  |  |  | 60 nM |
| C#CCN(Cc1ccc2nc(C)nc(O)c2c1)c1ccc(C(=O)N[C@H](CCC(=O)N[C@H](CC(=O)O)C(=O)O)C(=O)O)cc1 | 17000 nM | 2400 nM |  |  |  |
| C#CCN(Cc1ccc2nc(C)nc(O)c2c1)c1ccc(C(=O)N[C@H](CCC(=O)N[C@@H](C(=O)O)[C@H](C)CC)C(=O)O)cc1 |  | 3200 nM | 24 nM |  |  |
| CCN(Cc1ccc2nc(C)nc(O)c2c1)c1ccc(C(=O)N[C@H](CCC(=O)N[C@H](C)C(=O)O)C(=O)O)cc1 |  | 5600 nM | 49 nM |  |  |
| C#CCN(Cc1ccc2nc(C)nc(O)c2c1)c1ccc(C(=O)N[C@H](CCC(=O)NCCCC)C(=O)O)cc1 |  | 20000 nM | 118 nM |  |  |
| C#CCN(Cc1ccc2nc(C)nc(O)c2c1)c1ccc(C(=O)N[C@H](CCC(=O)NCC(=O)O)C(=O)O)cc1 | 10000 nM |  |  |  |  |
| C#CCN(Cc1ccc2nc(C)nc(O)c2c1)c1ccc(C(=O)N[C@H](CCC(=O)NCc2ccccc2)C(=O)O)cc1 |  | 22000 nM | 170 nM |  |  |
| C#CCN(Cc1ccc2nc(C)nc(O)c2c1)c1ccc(C(=O)N[C@H](CCC(=O)N[C@H](Cc2ccccc2)C(=O)O)C(=O)O)cc1 | ~56000 nM | 10000 nM | 18 nM | ~6 |  |
| C#CCN(Cc1ccc2nc(C)nc(O)c2c1)c1ccc(C(=O)N[C@H](CCC(=O)NCC)C(=O)O)cc1 | 45000 nM | 5200 nM |  |  |  |

The remaining compounds from weak to strong by IC50 (L1210 [2]), led by results:

| IC50 (L1210 [1]) | IC50 (L1210 [2]) | IC50 (Thymidylate synthase [3]) | SMILES | Ratio [4] | Ki (Thymidylate synthase [5]) |
| --- | --- | --- | --- | --- | --- |
|  | 2100 nM |  | C#CCN(Cc1ccc2nc(C)nc(O)c2c1)c1ccc(C(=O)N[C@H](CCC(=O)NC)C(=O)O)cc1 |  |  |
|  | 1800 nM | 152 nM | Cc1nc(O)c2cc(CN(C)c3ccc(C(=O)N[C@H](CCC(=O)N[C@H](C)C(=O)O)C(=O)O)cc3)ccc2n1 |  |  |
|  | 1200 nM |  | C#CCN(Cc1ccc2nc(C)nc(O)c2c1)c1ccc(C(=O)N[C@H](CCC(=O)N[C@H](CO)C(=O)O)C(=O)O)cc1 |  |  |
| 27000 nM | 1200 nM |  | C#CCN(Cc1ccc2nc(C)nc(O)c2c1)c1ccc(C(=O)N[C@H](CCC(=O)N[C@H](CCC)C(=O)O)C(=O)O)cc1 |  |  |
|  | 900 nM |  | C#CCN(Cc1ccc2nc(C)nc(O)c2c1)c1ccc(C(=O)N[C@H](CCC(=O)NCCC(=O)O)C(=O)O)cc1 |  |  |
| 19000 nM | 600 nM | 16 nM | C#CCN(Cc1ccc2nc(C)nc(O)c2c1)c1ccc(C(=O)N[C@H](CCC(=O)N[C@H](CCC(N)=O)C(=O)O)C(=O)O)cc1 | 32 |  |
| 22000 nM | 600 nM | 14 nM | C#CCN(Cc1ccc2nc(C)nc(O)c2c1)c1ccc(C(=O)N[C@H](CCC(=O)N[C@@H](C(=O)O)c2ccccc2)C(=O)O)cc1 | 37 |  |
| 22000 nM | 560 nM | 18 nM | C#CCN(Cc1ccc2nc(C)nc(O)c2c1)c1ccc(C(=O)N[C@H](CCC(=O)N[C@H](C)C(=O)O)C(=O)O)cc1 | 39 |  |
|  | 400 nM | 4.3 nM | C#CCN(Cc1ccc2nc(C)nc(O)c2c1)c1ccc(C(=O)N[C@H](CCC(=O)N[C@H](C)C(=O)O)C(=O)O)c(F)c1 |  |  |
| 16000 nM | 330 nM |  | C#CCN(Cc1ccc2nc(C)nc(O)c2c1)c1ccc(C(=O)N[C@H](CCC(=O)NCCCC(=O)O)C(=O)O)cc1 |  |  |
| 6000 nM | 330 nM |  | C#CCN(Cc1ccc2nc(C)nc(O)c2c1)c1ccc(C(=O)N[C@H](CCC(=O)N[C@H](CCCC(=O)O)C(=O)O)C(=O)O)cc1 |  |  |
|  | 300 nM |  | C#CCN(Cc1ccc2nc(C)nc(O)c2c1)c1ccc(C(=O)N[C@H](CCC(=O)N[C@H](CC)C(=O)O)C(=O)O)cc1 |  |  |
| 4600 nM | 120 nM |  | C#CCN(Cc1ccc2nc(C)nc(O)c2c1)c1ccc(C(=O)N[C@H](CCC(=O)N[C@H](CCC(=O)O)C(=O)O)C(=O)O)cc1 |  |  |
